pKi: −log10 of the molar value. Bridge positions count the residues as written; N and C are the ends. Square brackets hold non-standard residues; d marks the D form. Peptide text beside a SMILES is read from it. Cha = N[C@@H](CC1CCCCC1)C(=O)O; Mpa = O=C(O)CCS
Columns and labels:
[1] = target: Vasopressin V1a receptor (Homo sapiens, UniProt P37288); test: Binding affinity against human vasopressin V1a receptor was determined by using plasma membranes from CHO cells stably transfected with VP/OT receptors; assay type: cell membranes
Sequence of Vasopressin V1a receptor (P37288 whole entry): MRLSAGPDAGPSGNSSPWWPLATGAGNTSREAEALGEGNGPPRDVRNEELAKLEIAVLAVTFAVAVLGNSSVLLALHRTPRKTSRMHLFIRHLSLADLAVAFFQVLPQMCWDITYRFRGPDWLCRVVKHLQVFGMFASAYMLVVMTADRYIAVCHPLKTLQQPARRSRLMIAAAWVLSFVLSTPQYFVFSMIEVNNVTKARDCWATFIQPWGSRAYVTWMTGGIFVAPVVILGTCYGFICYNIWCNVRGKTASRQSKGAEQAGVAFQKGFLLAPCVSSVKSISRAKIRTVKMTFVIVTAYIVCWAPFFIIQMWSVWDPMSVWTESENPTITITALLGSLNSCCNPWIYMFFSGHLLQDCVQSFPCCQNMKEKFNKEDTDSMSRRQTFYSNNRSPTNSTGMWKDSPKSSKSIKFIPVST
In short: (§1)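 Competition binding on plasma membranes from stably transfected CHO cells (human receptors). Membranes (1–20 µg protein) incubated 60 min at 30 °C in 50 mM Tris-HCl pH 7.4, 3 mM MgCl2, 1 mg/mL BSA, leupeptine, 0.1 mM PMSF, with 0.5–3 nM [3H]AVP and increasing analogue; nonspecific binding with 1 µM AVP.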

[2] = target: Vasopressin V2 receptor (Homo sapiens, UniProt P30518); test: Binding affinity against human vasopressin V2 receptor was determined by using plasma membranes from CHO cells stably transfected with VP/OT receptors; assay type: cell membranes; in short: as §1
Sequence of Vasopressin V2 receptor (P30518 whole entry): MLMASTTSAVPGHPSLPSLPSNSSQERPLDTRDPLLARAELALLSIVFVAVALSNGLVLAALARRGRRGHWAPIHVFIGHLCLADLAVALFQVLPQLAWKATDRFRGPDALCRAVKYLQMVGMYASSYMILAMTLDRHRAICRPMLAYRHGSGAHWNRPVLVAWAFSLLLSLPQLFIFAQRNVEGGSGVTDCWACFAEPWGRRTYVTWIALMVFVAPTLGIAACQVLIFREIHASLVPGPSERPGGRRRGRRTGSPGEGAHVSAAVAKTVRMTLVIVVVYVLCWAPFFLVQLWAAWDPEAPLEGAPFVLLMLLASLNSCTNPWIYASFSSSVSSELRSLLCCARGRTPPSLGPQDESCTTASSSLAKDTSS

Row | SMILES | pKi [1] | pKi [2]
1 | NC[C@@H]1NC(=O)[C@H](Cc2ccccc2)NC(=O)[C@H](Cc2ccc(O)cc2)NC(=O)CCSSC[C@@H](C(=O)N2CCC[C@H]2C(=O)N[C@@H](CCCN=C(N)N)C(=O)NCC(N)=O)NC(=O)[C@H](CC(N)=O)NC1=O (stereo in doubt) | 7.71 | 7.43
2 | NCC[C@@H]1NC(=O)[C@H](Cc2ccccc2)NC(=O)[C@H](Cc2ccc(O)cc2)NC(=O)CCSSC[C@@H](C(=O)N2CCC[C@H]2C(=O)N[C@@H](CCCN=C(N)N)C(=O)NCC(N)=O)NC(=O)[C@H](CC(N)=O)NC1=O (stereo in doubt) | 7.44 | 6.25
3 | NC(=O)CNC(=O)[C@H](CCCN=C(N)N)NC(=O)[C@@H]1CCCN1C(=O)[C@@H]1CSSCCC(=O)N[C@@H](Cc2ccc(O)cc2)C(=O)N[C@@H](Cc2ccccc2)C(=O)N[C@@H](CO)C(=O)N[C@@H](CC(N)=O)C(=O)N1 (stereo in doubt) | 7.89 | 7.61
4 | C[C@@H]1NC(=O)[C@H](Cc2ccccc2)NC(=O)[C@H](Cc2ccc(O)cc2)NC(=O)CCSSC[C@@H](C(=O)N2CCC[C@H]2C(=O)N[C@@H](CCCN=C(N)N)C(=O)NCC(N)=O)NC(=O)[C@H](CC(N)=O)NC1=O | 7.66 | 7.86
5 | CCCC[C@@H]1NC(=O)[C@H](Cc2ccccc2)NC(=O)[C@H](Cc2ccc(O)cc2)NC(=O)CCSSC[C@@H](C(=O)N2CCC[C@H]2C(=O)N[C@@H](CCCN=C(N)N)C(=O)NCC(N)=O)NC(=O)[C@H](CC(N)=O)NC1=O (stereo in doubt) | 7.55 | 6.93
6 | CC[C@H](C)[C@@H]1NC(=O)[C@H](Cc2ccccc2)NC(=O)[C@H](Cc2ccc(O)cc2)NC(=O)CCSSC[C@@H](C(=O)N2CCC[C@H]2C(=O)N[C@@H](CCCN=C(N)N)C(=O)NCC(N)=O)NC(=O)[C@H](CC(N)=O)NC1=O | 7.77 | 8.00
7 | NC(=O)CNC(=O)[C@H](CCCN=C(N)N)NC(=O)[C@@H]1CCCN1C(=O)[C@@H]1CSSCCC(=O)N[C@@H](Cc2ccc(O)cc2)C(=O)N[C@@H](Cc2ccccc2)C(=O)N[C@@H](Cc2ccc(O)cc2)C(=O)N[C@@H](CC(N)=O)C(=O)N1 (stereo in doubt) | 7.43 | 6.21
8 | NC(=O)CNC(=O)[C@H](CCCN=C(N)N)NC(=O)[C@@H]1CCCN1C(=O)[C@@H]1CSSCCC(=O)N[C@@H](Cc2ccc(O)cc2)C(=O)N[C@@H](Cc2ccccc2)C(=O)N[C@@H](Cc2ccccc2)C(=O)N[C@@H](CC(N)=O)C(=O)N1 (stereo in doubt) | 7.10 | 5.97
9 | CC(C)C[C@@H]1NC(=O)[C@H](Cc2ccccc2)NC(=O)[C@H](Cc2ccc(O)cc2)NC(=O)CCSSC[C@@H](C(=O)N2CCC[C@H]2C(=O)N[C@@H](CCCN=C(N)N)C(=O)NCC(N)=O)NC(=O)[C@H](CC(N)=O)NC1=O | 7.36 | 6.61
10 | NC(=O)CNC(=O)[C@H](CCCN=C(N)N)NC(=O)[C@@H]1CCCN1C(=O)[C@@H]1CSSCCC(=O)N[C@@H](Cc2ccc(O)cc2)C(=O)N[C@@H](Cc2ccccc2)C(=O)N[C@@H](CC2CCCCC2)C(=O)N[C@@H](CC(N)=O)C(=O)N1 ([Mpa]YF[Cha]NCPRG-NH2; disulfide 1-6) | 6.82 | 6.12
11 | NC(=O)CNC(=O)[C@H](CCCN=C(N)N)NC(=O)[C@@H]1CCCN1C(=O)[C@@H]1CSSCCC(=O)N[C@@H](Cc2ccc(O)cc2)C(=O)N[C@@H](Cc2ccccc2)C(=O)N[C@@H](Cc2cccs2)C(=O)N[C@@H](CC(N)=O)C(=O)N1 (stereo in doubt) | 7.20 | 5.35
12 | N=C(N)NCCC[C@@H]1NC(=O)[C@H](Cc2ccccc2)NC(=O)[C@H](Cc2ccc(O)cc2)NC(=O)CCSSC[C@@H](C(=O)N2CCC[C@H]2C(=O)N[C@@H](CCCN=C(N)N)C(=O)NCC(N)=O)NC(=O)[C@H](CC(N)=O)NC1=O (stereo in doubt) | 7.27 | 6.88
13 | NCCC[C@@H]1NC(=O)[C@H](Cc2ccccc2)NC(=O)[C@H](Cc2ccc(O)cc2)NC(=O)CCSSC[C@@H](C(=O)N2CCC[C@H]2C(=O)N[C@@H](CCCN=C(N)N)C(=O)NCC(N)=O)NC(=O)[C@H](CC(N)=O)NC1=O (stereo in doubt) | 7.06 | 5.95
14 | NC(=O)CNC(=O)[C@H](CCCN=C(N)N)NC(=O)[C@@H]1CCCN1C(=O)[C@@H]1CSSCCC(=O)N[C@@H](Cc2ccc(O)cc2)C(=O)N[C@@H](Cc2ccccc2)C(=O)N[C@@H](CCC(=O)O)C(=O)N[C@@H](CC(N)=O)C(=O)N1 (stereo in doubt) | 6.36 | 5.96
15 | CC[C@@H]1NC(=O)[C@H](Cc2ccccc2)NC(=O)[C@H](Cc2ccc(O)cc2)NC(=O)CCSSC[C@@H](C(=O)N2CCC[C@H]2C(=O)N[C@@H](CCCN=C(N)N)C(=O)NCC(N)=O)NC(=O)[C@H](CC(N)=O)NC1=O (stereo in doubt) | 7.71 | 8.68
16 | NCCCC[C@@H]1NC(=O)[C@H](Cc2ccccc2)NC(=O)[C@H](Cc2ccc(O)cc2)NC(=O)CCSSC[C@@H](C(=O)N2CCC[C@H]2C(=O)N[C@@H](CCCN=C(N)N)C(=O)NCC(N)=O)NC(=O)[C@H](CC(N)=O)NC1=O (stereo in doubt) | 6.33 | 4.95

Further compounds by rising pKi [2], results first:

Row | pKi [1] | pKi [2] | SMILES
17 | 7.32 | 5.86 | NC(=O)CNC(=O)[C@H](CCCN=C(N)N)NC(=O)[C@@H]1CCCN1C(=O)[C@@H]1CSSCCC(=O)N[C@@H](Cc2ccc(O)cc2)C(=O)N[C@@H](Cc2ccccc2)C(=O)N[C@@H](CCCCN=C(N)N)C(=O)N[C@@H](CC(N)=O)C(=O)N1 (stereo in doubt)
18 | 6.56 | 6.26 | NC(=O)CNC(=O)[C@H](CCCN=C(N)N)NC(=O)[C@@H]1CCCN1C(=O)[C@@H]1CSSCCC(=O)N[C@@H](Cc2ccc(O)cc2)C(=O)N[C@@H](Cc2ccccc2)C(=O)NCC(=O)N[C@@H](CC(N)=O)C(=O)N1
19 | 7.12 | 7.10 | NC(=O)CNC(=O)[C@H](CCCN=C(N)N)NC(=O)[C@@H]1CCCN1C(=O)[C@@H]1CSSCCC(=O)N[C@@H](Cc2ccc(O)cc2)C(=O)N[C@@H](Cc2ccccc2)C(=O)N[C@@H](Cc2c[nH]c3ccccc23)C(=O)N[C@@H](CC(N)=O)C(=O)N1 (stereo in doubt)
20 |  | 7.30 | NC(=O)CNC(=O)[C@H](CCCN=C(N)N)NC(=O)[C@@H]1CCCN1C(=O)[C@@H]1CSSCCC(=O)N[C@@H](Cc2ccc(O)cc2)C(=O)N[C@@H](Cc2ccccc2)C(=O)N[C@@H](CC(N)=O)C(=O)N[C@@H](CC(N)=O)C(=O)N1 (stereo in doubt)
21 | 7.65 | 7.62 | CCC[C@@H]1NC(=O)[C@H](Cc2ccccc2)NC(=O)[C@H](Cc2ccc(O)cc2)NC(=O)CCSSC[C@@H](C(=O)N2CCC[C@H]2C(=O)N[C@@H](CCCN=C(N)N)C(=O)NCC(N)=O)NC(=O)[C@H](CC(N)=O)NC1=O (stereo in doubt)
22 | 8.54 | 8.82 | C[C@@H](O)[C@@H]1NC(=O)[C@H](Cc2ccccc2)NC(=O)[C@H](Cc2ccc(O)cc2)NC(=O)CCSSC[C@@H](C(=O)N2CCC[C@H]2C(=O)N[C@@H](CCCN=C(N)N)C(=O)NCC(N)=O)NC(=O)[C@H](CC(N)=O)NC1=O (stereo in doubt)
23 | 7.94 | 8.92 | CC(C)[C@@H]1NC(=O)[C@H](Cc2ccccc2)NC(=O)[C@H](Cc2ccc(O)cc2)NC(=O)CCSSC[C@@H](C(=O)N2CCC[C@H]2C(=O)N[C@@H](CCCN=C(N)N)C(=O)NCC(N)=O)NC(=O)[C@H](CC(N)=O)NC1=O ([Mpa]YFVNCPRG-NH2; disulfide 1-6)
